Measurements collected from several papers.
Each line is one published result; the experiments were not run side by side.
Target: Serine/threonine-protein kinase Sgk1 (SGK1, Homo sapiens, UniProt O00141)
One construct used (O00141 1-431): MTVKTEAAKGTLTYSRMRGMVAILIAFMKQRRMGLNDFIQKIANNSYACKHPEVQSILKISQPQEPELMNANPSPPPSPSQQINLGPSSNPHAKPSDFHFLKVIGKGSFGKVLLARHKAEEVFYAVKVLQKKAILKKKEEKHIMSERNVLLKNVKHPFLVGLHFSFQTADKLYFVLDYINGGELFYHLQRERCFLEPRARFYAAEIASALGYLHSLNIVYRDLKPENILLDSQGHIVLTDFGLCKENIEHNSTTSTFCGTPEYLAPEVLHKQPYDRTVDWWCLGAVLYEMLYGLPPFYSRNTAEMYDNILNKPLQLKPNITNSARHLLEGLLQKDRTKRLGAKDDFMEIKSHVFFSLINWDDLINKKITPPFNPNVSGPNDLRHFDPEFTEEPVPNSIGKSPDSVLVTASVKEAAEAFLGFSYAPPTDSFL

SMILES | effect on | method | tested at | remaining binding
COc1cnc(Nc2cccc(S(N)(=O)=O)c2)nc1N1CCN(c2ccccc2)C(=O)C1 | binding | competition with immobilised ligand | 1 µM | 94%
CC(=O)N1CCC(c2ccc(C(=O)NC3=NCCN3)cc2C(F)(F)F)CC1 | cell-free assay | competition with immobilised ligand | 1 µM | 100%
C[C@@H](c1ccc(-n2cnc3c(N)ncnc32)cc1)N1CCc2nn(C)c(Cc3ccccc3)c2C1=O | binding | competition with immobilised ligand | 0.1 µM | 61%
CC1CCCN1c1nccc(-c2cnn3ncccc23)n1 (stereo not shown) | binding |  | 1 µM | 86%
O=C(NCc1ncc(C(F)(F)F)cc1Cl)c1ccc2c(c1)C1(CCS(=O)(=O)CC1)[C@@H](C1CC1)N2S(=O)(=O)c1ccc(F)cc1 | cell-free assay | competition with immobilised ligand | 1 µM | 77%
O=C(NCCCN1CCOCC1)c1ccc(Nc2nccc(-c3cc4ccccc4s3)n2)cc1 | binding | competition with immobilised ligand | 1 µM | 8%
O=C(N[C@H]1CCCCC/C=C\C2C[C@@]2(C(=O)O)NC(=O)[C@@H]2C[C@@H](Oc3ccncc3)CN2C1=O)OC1CCCC1 (stereo partly shown) | binding | competition with immobilised ligand | 1 µM | 100%
Cc1cnn2ncc(-c3ccnc(N(C)C)n3)c2c1 | binding |  | 1 µM | 73%
COc1ncc2cc3ccccc3nc2c1C#N | cell-free assay | competition with immobilised ligand | 5 µM | 94%
O=C(c1ccc(Nc2nccc(-c3cc4ccccc4s3)n2)cc1)N1CCC(N2CCCC2)CC1 | binding | competition with immobilised ligand | 1 µM | 1.1%
C[C@H]1CCN(c2nccc(-c3cnn4ncccc34)n2)C1 | binding |  | 1 µM | 68%
CCCCN(CCCC)C(=O)CN1C[C@@H](c2cc(OC)c3c(c2)OCO3)[C@H](C(=O)O)[C@H]1CC(C)(C)CCC | cell-free assay | competition with immobilised ligand | 1 µM | 77.6%
CN(C)c1nccc(-c2cnn3ncccc23)n1 | binding |  | 1 µM | 69%
CN(C)CC#Cc1ccc(OCCCc2sc(N3CCc4cccc(C(=O)Nc5nc6ccccc6s5)c4C3)nc2C(=O)O)c(F)c1 | cell-free assay | competition with immobilised ligand | 1 µM | 100%
CNC(=O)[C@@H]1CC[C@@H](n2c(-c3ccc4cnccc4c3)nc3ccc(C(=O)NCc4cccc(C(N)=O)c4)cc32)C1 | binding | competition with immobilised ligand | 1 µM | 94%
N[C@H]1CCN(c2nccc(-c3cnn4ncccc34)n2)C1 | binding |  | 1 µM | 91%
CC(=O)Nc1c(C(C)=O)c(=O)n(C)c2nc(-c3ccc(Cl)cc3Cl)c(-c3ccc(Cl)cc3)cc12 | cell-free assay | competition with immobilised ligand | 1 µM | 100%
O=C(NCC1CCOCC1)c1n[nH]cc1NC(=O)c1c(F)cccc1F | binding | competition with immobilised ligand | 1 µM | 89%
CN(c1nccc(-c2cnn3ncccc23)n1)C1CC1 | binding |  | 1 µM | 100%
O=C(c1ccc(Nc2ncc(Cl)c(-c3cc4ccccc4s3)n2)cc1)N1CCC(N2CCCC2)CC1 | binding | competition with immobilised ligand | 1 µM | 0.1%
c1cnn2ncc(-c3ccnc(N4CCC45COC5)n3)c2c1 | binding |  | 1 µM | 55%
Cc1nc(Cc2cccc(C(F)(F)F)c2)sc1-c1ccc(C(N)=O)nc1 | cell-free assay | competition with immobilised ligand | 1 µM | 100%
